From ChEMBL document CHEMBL1629604, “Targeting type III secretion in Yersinia pestis” (Antimicrob Agents Chemother, 2009)
Activity calls are given as the source filed them. No cut-off for these calls is given here.

Columns and labels:
Yersinia pestis [1] = test: Toxicity in Yersinia pestis JG153 assessed as growth inhibition at 60 uM measured 6 mins intervals for 24 hrs; assay type: organism-based
Yersinia pestis [2] = test: (§1) Inhibition of T3SS-mediated YopD secretion in Yersinia pestis JG401 after 2 hrs by Western blotting
[3] = as §1
HeLa [4] = test: Cytotoxicity against human HeLa cells assessed as cell detachment up to 60 uM after 3 hrs; assay type: cell-based
Summary of the method: (§2)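 HeLa monolayers seeded 1 day before at 1×10^5 cells/well in DMEM with 3% heat-inactivated FBS. Compound applied, cells incubated 37°C for 3 h. Monolayer disruption scored by microscopy as rounding and as percentage of cells detached from the plate.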

HeLa [5] = test: Cytotoxicity against human HeLa cells assessed as LDH release up to 60 uM after 3 hrs; assay type: cell-based
Summary of the method: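 HeLa cells seeded 1 day before in DMEM with 3% heat-inactivated FBS, then exposed to compound up to 60 μM at 37°C for 2–3 h. LDH in supernatant measured by kit. 0.1% Triton X-100 lysis gave the maximum and untreated cells the baseline; % cytotoxicity was calculated relative to both. Mean of three independent assays.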

Yersinia pestis [6] = test: (§3) Inhibition of T3SS-mediated YopM secretion in Yersinia pestis JG401 after 2 hrs by Western blotting
[7] = as §3
Escherichia coli = test: Inhibition of T3SS-mediated Tir secretion in enteropathogenic Escherichia coli KC14 harboring pKC17 at after 2 hrs by Western blotting
HeLa [8] = test: Cytotoxicity against human HeLa cells assessed as cell rounding up to 60 uM after 3 hrs; assay type: cell-based; summary of the method: as §2
Yersinia pestis [9] = test: (§4) Inhibition of T3SS-mediated YopH secretion in Yersinia pestis JG401 after 2 hrs by Western blotting
[10] = as §4
Yersinia pestis [11] = test: Inhibition of translocation of YopE::Bla fusion from pMM85 expressing Yersinia pestis JG153 to human HeLa cells at 80 uM after 3 hrs by fluorescence microscopic analysis; assay type: functional, organism-based
HeLa [12] = test: Inhibition pCD1 positive Yersinia pestis JG153 T3SS-mediated morphological changes in human HeLa cells after 3 hrs; assay type: cell-based
Yersinia pestis [13] = test: Inhibition of T3SS-mediated YopD secretion in Yersinia pestis JG401 at up to 60 uM after 2 hrs by Western blotting
Yersinia pestis [14] = test: Inhibition of T3SS-mediated YopD secretion in Yersinia pestis JG401 at 15 uM after 2 hrs by Western blotting
Yersinia pestis [15] = test: Inhibition of T3SS-mediated YopM secretion in Yersinia pestis JG401 t up to 60 uM after 2 hrs by Western blotting
Yersinia pestis [16] = test: Inhibition of translocation of YopE::Bla fusion from pMM85 expressing Yersinia pestis JG153 to human HeLa cells at 40 uM after 3 hrs by fluorescence microscopic analysis; assay type: functional

O=C(N/N=C/c1cc(Br)cc(Br)c1O)c1ccc([N+](=O)[O-])cc1
Activity (Yersinia pestis [1]): Toxic

Cc1cc(O)ccc1Sc1ccc(O)cc1C
inhibition (Yersinia pestis [2]): Dose-dependent effect
IC50 [3]: 10 µM
Activity (HeLa [4]): Toxic
Activity (HeLa [5]): Toxic
inhibition (Yersinia pestis [6]): Dose-dependent effect
IC50 [7]: 10 µM
inhibition (Escherichia coli): inactive
Activity (Yersinia pestis [1]): Non-toxic
Activity (HeLa [8]): Toxic
inhibition (Yersinia pestis [9]): Dose-dependent effect
IC50 [10]: 10 µM

Cc1ccc(CSc2nc(C(=O)O)ccc2C#N)cc1
inhibition (Yersinia pestis [2]): Dose-dependent effect
Activity (HeLa [4]): Non-toxic
Activity (HeLa [5]): Non-toxic
inhibition (Yersinia pestis [6]): Dose-dependent effect
inhibition (Escherichia coli; concentration not given here): 96%
inhibition (Yersinia pestis [11]): inactive
inhibition (HeLa [12]): Dose-dependent effect
Activity (Yersinia pestis [1]): Non-toxic
Activity (HeLa [8]): Non-toxic
inhibition (Yersinia pestis [9]): Dose-dependent effect

O=C(Nc1cccc(C2=NCCN2)c1)Nc1cccc(C2=NCCN2)c1 [IMIDOCARB]
Activity (HeLa [4]): Non-toxic
Activity (HeLa [5]): Non-toxic
Activity (Yersinia pestis [1]): Non-toxic
Activity (HeLa [8]): Non-toxic

O=C(Nc1cccc(C2=NCCN2)c1)Nc1cccc(C2=NCCN2)c1
inhibition (Yersinia pestis [2]): Dose-dependent effect
inhibition (Yersinia pestis [13]): inactive
inhibition (Yersinia pestis [6]): Dose-dependent effect
inhibition (Escherichia coli; concentration not given here): 81%
inhibition (Yersinia pestis [14]): 50%
inhibition (Yersinia pestis [11]): Active
inhibition (HeLa [12]): Dose-dependent effect
inhibition (Yersinia pestis [15]): inactive
inhibition (Yersinia pestis [9]): Dose-dependent effect

Cc1ccc(-c2nn(-c3ccccc3)cc2C2CC(c3cccs3)=NN2C(=O)CCCC(=O)O)cc1 (stereo unspecified)
inhibition (Yersinia pestis [2]): Dose-dependent effect
Activity (HeLa [4]): Non-toxic
Activity (HeLa [5]): Non-toxic
inhibition (Yersinia pestis [6]): Dose-dependent effect
INCC50 (Escherichia coli): inactive
inhibition (Yersinia pestis [11]): inactive
inhibition (HeLa [12]): Dose-dependent effect
Activity (Yersinia pestis [1]): Non-toxic
Activity (HeLa [8]): Non-toxic
inhibition (Yersinia pestis [9]): Dose-dependent effect

O=C(Nc1cccc(C2=NCCN2)c1)Nc1cccc(C2=NCCN2)c1 [IMIDOCARB DIPROPIONATE]
inhibition at 40 µM (Yersinia pestis [16]): 50%
